Source: ChEMBL document CHEMBL1154186, “Synthesis, kinase inhibitory potencies, and in vitro antiproliferative evaluation of new Pim kinase inhibitors” (J Med Chem, 2009)

Columns and labels:
[1] = target: Serine/threonine-protein kinase pim-1 (Homo sapiens) (UniProt P11309); assay: Inhibition of Pim-1 assessed as residual enzyme activity at 1 uM relative to untreated control
[2] = target: Serine/threonine-protein kinase pim-2 (Homo sapiens) (UniProt Q9P1W9); assay: Inhibition of Pim-2 assessed as residual enzyme activity at 1 uM relative to untreated control
[3] = target: Serine/threonine-protein kinase pim-3 (Homo sapiens) (UniProt Q86V86); assay: Inhibition of Pim-3 assessed as residual enzyme activity at 1 uM relative to untreated control
[4] = target: Serine/threonine-protein kinase pim-1 (Homo sapiens) (UniProt P11309); assay: Inhibition of Pim-1 assessed as residual enzyme activity at 10 uM relative to untreated control
[5] = target: Serine/threonine-protein kinase pim-2 (Homo sapiens) (UniProt Q9P1W9); assay: Inhibition of Pim-2 assessed as residual enzyme activity at 10 uM relative to untreated control
[6] = target: Serine/threonine-protein kinase pim-3 (Homo sapiens) (UniProt Q86V86); assay: Inhibition of Pim-3 assessed as residual enzyme activity at 10 uM relative to untreated control
PC-3 = assay: Antiproliferative activity against human PC3 cells after 48 hrs by resazurin dye reduction assay; assay type: functional, cell-based; conditions: PC-3, 48 h
Procedure, shortened: (§1)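 Cells (human fibroblast primary culture, or PC3, DU145 or PA1 cancer lines) were kept as monolayers in Glutamax MEM with Earle's salts, 10% FCS, pyruvate, nonessential amino acids and gentamicin, at 37 °C in 5% CO2. 5×10^3 cells/well adhered for 16 h, then had 48 h continuous drug exposure (20 mM DMSO stock). Resazurin 25 µg/mL for 1 h; fluorescence ex 530/em 590 nm. IC50 from blank-corrected concentration–survival curves versus control wells.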

DU-145 = assay: Antiproliferative activity against human DU145 cells after 48 hrs by resazurin dye reduction assay; assay type: functional, cell-based; conditions: DU-145, 48 h; procedure, shortened: as §1
PA-1 = assay: Antiproliferative activity against human PA1 cells after 48 hrs by resazurin dye reduction assay; assay type: functional, cell-based; conditions: PA-1, 48 h; procedure, shortened: as §1
[7] = Antiproliferative activity against human fibroblasts after 48 hrs by resazurin dye reduction assay; assay type: cell-based; conditions: Fibroblast; procedure, shortened: as §1

Serine/threonine-protein kinase pim-1 (Homo sapiens), sequence (P11309 whole entry, looked up): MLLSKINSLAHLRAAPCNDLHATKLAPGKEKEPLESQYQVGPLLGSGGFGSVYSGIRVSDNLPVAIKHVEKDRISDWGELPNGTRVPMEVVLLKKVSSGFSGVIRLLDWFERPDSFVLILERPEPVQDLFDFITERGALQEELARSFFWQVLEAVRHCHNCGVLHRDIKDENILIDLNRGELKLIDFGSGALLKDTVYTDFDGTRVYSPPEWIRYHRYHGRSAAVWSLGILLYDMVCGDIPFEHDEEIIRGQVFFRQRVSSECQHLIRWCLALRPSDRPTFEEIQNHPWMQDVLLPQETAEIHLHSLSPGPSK
Serine/threonine-protein kinase pim-2 (Homo sapiens), sequence (Q9P1W9 whole entry, looked up): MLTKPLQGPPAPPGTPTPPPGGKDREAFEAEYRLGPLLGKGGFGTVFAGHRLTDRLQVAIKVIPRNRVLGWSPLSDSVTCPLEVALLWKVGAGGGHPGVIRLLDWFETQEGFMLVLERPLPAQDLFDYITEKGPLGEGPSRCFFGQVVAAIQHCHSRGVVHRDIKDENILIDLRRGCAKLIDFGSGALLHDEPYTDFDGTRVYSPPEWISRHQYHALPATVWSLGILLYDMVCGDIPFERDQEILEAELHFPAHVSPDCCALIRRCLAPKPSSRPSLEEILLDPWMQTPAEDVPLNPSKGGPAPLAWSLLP

For `O=Cc1c[nH]c2c1ccc1c3cc(-c4ccc(F)cc4F)ccc3[nH]c12`, the Activity [1] was 39%, the Activity [2] was 59% and the Activity [3] was 26%. It also gave an Activity [4] of 6%, an Activity [5] of 32% and an Activity [6] of 6%.
`OCCc1c[nH]c2c1ccc1c3ccccc3[nH]c12` showed an Activity [1] of 90%, an Activity [2] of 69% and an Activity [3] of 72%. For the same compound, the Activity [4] was 35%, the Activity [5] was 50% and the Activity [6] was 21%.
With `CCN(CC)C(=O)/C(=N\O)c1c[nH]c2c1ccc1c3ccccc3[nH]c12` the Activity [1] was 80%, the Activity [2] was 62% and the Activity [3] was 74%. For the same compound, the Activity [4] was 41%, the Activity [5] was 27% and the Activity [6] was 21%.
With `O=Cc1c[nH]c2c1ccc1c3cc(-c4ccccc4)ccc3[nH]c12` the Activity [1] was 60%, the Activity [2] was 68% and the Activity [3] was 54%. The Activity [4] was 16%, the Activity [5] was 53% and the Activity [6] was 15%.
In the case of `O=C(c1c[nH]c2c1ccc1c3ccccc3[nH]c12)C(F)(F)F`, the Activity [1] is reported as 61%, the Activity [2] is reported as 54% and the Activity [3] is reported as 20%. For the same compound, the Activity [4] was 20%, the Activity [5] was 30% and the Activity [6] was 7%.
Work on `O=S(=O)(c1ccccc1)n1ccc2ccc3c4ccccc4[nH]c3c21` yielded an Activity [1] of 83%, an Activity [2] of 65% and an Activity [3] of 102%. The Activity [4] was 61%, the Activity [5] was 62% and the Activity [6] was 64%.
For `OCc1c[nH]c2c1ccc1c3ccccc3[nH]c12`, the Activity [1] was 72%, the Activity [2] was 46% and the Activity [3] was 68%. For the same compound, the Activity [4] was 28%, the Activity [5] was 47% and the Activity [6] was 18%.
`O=Cc1c[nH]c2c1ccc1c3cc(-c4ccc(F)cc4)ccc3[nH]c12` showed an Activity [1] of 65%, an Activity [2] of 72% and an Activity [3] of 54%. The Activity [4] was 15%, the Activity [5] was 55% and the Activity [6] was 15%.
With `Brc1ccc2[nH]c3c(ccc4cc[nH]c43)c2c1` the Activity [1] was 69%, the Activity [2] was 67% and the Activity [3] was 55%. For the same compound, the Activity [4] was 12%, the Activity [5] was 46% and the Activity [6] was 8%.
Compound `O=Cc1c[nH]c2c1ccc1c3cc(Br)ccc3[nH]c12` has an Activity [1] of 31%, an Activity [2] of 82% and an Activity [3] of 11%. It also gave an IC50 (PC-3) of 5.9 µM, an IC50 (DU-145) of 12.2 µM and an IC50 (PA-1) of 2.8 µM. For the same compound, the IC50 [7] was 11 µM, the Activity [4] was 6% and the Activity [5] was 53%. For the same compound, the Activity [6] was 6%.
In the case of `O=Cc1c[nH]c2c1ccc1c3cc(-c4ccc(-c5ccccc5)cc4)ccc3[nH]c12`, the Activity [1] is reported as 69%, the Activity [2] is reported as 67% and the Activity [3] is reported as 77%. For the same compound, the Activity [4] was 39%, the Activity [5] was 70% and the Activity [6] was 48%.
With `O=Cc1c[nH]c2c1ccc1c3cc(-c4ccc(C(F)(F)F)cc4)ccc3[nH]c12` the Activity [1] was 79%, the Activity [2] was 49% and the Activity [3] was 70%. It also gave an Activity [4] of 28%, an Activity [5] of 52% and an Activity [6] of 23%.
`NC(=O)c1c[nH]c2c1ccc1c3ccccc3[nH]c12` gave an Activity [4] of 9%, an Activity [5] of 27% and an Activity [6] of 9%.
For `O=Cc1c[nH]c2c1ccc1c3cc(-c4ccc(OC(F)(F)F)cc4)ccc3[nH]c12`, the Activity [1] was 68%, the Activity [2] was 73% and the Activity [3] was 77%. The Activity [4] was 29%, the Activity [5] was 70% and the Activity [6] was 31%.
Compound `COc1cccc(-c2ccc3[nH]c4c(ccc5c(C=O)c[nH]c54)c3c2)c1` has an Activity [1] of 64%, an Activity [2] of 65% and an Activity [3] of 46%. It also gave an Activity [4] of 17%, an Activity [5] of 31% and an Activity [6] of 12%.
